In ChEMBL document CHEMBL2380211, “Conformational restriction in a series of GPR119 agonists: differences in pharmacology between mouse and human” (Bioorg Med Chem Lett, 2013):
Converted amounts (≈) assume the structure as drawn.

Key:
[1] = target: T1, Glucose-dependent insulinotropic receptor (Homo sapiens, UniProt Q8TDV5); test: Displacement of [3H]-N-(2-fluoro-4-methylsulfonyl-phenyl)-6-[4-(3-isopropyl-1,2,4-oxadiazol-5-yl)-1-piperidyl]-5-nitro-pyrimidin-4-amine from human GPR119 overexpressed in baculovirus infected Sf21 cell membranes after 120 mins by scintillation counting analysis
T1 sequence (Q8TDV5 whole entry): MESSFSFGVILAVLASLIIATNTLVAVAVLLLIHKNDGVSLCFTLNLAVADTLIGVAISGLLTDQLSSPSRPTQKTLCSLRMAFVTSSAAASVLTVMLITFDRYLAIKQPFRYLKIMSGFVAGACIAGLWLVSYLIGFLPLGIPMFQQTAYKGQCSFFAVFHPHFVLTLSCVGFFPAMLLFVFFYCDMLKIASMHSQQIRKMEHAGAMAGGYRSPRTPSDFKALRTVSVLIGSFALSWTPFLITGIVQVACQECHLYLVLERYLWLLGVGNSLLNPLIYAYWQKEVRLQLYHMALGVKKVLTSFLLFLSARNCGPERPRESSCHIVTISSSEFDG

[2] = target: T1, Glucose-dependent insulinotropic receptor; test: Agonist activity at human GPR119 overexpressed in HEK293S cells assessed as change in cAMP level after 45 mins by HTRF assay; assay type: functional, cell-based
[3] = target: T2, Glucose-dependent insulinotropic receptor (Mus musculus, UniProt Q7TQP3); test: Displacement of [3H]-N-(2-fluoro-4-methylsulfonyl-phenyl)-6-[4-(3-isopropyl-1,2,4-oxadiazol-5-yl)-1-piperidyl]-5-nitro-pyrimidin-4-amine from mouse GPR119 overexpressed in baculovirus infected Sf21 cell membranes after 120 mins by scintillation counting analysis
T2 sequence (Q7TQP3 whole entry): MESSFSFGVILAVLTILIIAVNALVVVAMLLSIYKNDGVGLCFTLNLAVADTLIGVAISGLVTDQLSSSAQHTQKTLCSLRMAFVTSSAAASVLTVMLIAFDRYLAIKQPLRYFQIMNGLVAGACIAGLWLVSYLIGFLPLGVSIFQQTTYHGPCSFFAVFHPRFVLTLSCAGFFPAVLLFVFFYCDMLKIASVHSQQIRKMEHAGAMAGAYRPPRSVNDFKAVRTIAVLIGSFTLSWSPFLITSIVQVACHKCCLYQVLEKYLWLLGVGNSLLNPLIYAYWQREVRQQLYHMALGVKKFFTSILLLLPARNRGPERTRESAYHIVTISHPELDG

[4] = Half life in rat at 2 mg/kg, iv; assay type: ADME, organism-based; set-up: dose 2 mg/kg, route intravenous; settings: in vivo
Procedure, shortened: (§1)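 Rats dosed at 2 mg/kg IV in 5% DMSO:95% hydroxypropyl beta cyclodextrin, and at 5 mg/kg orally as a 0.1% pluronic F127 suspension, both at 5 mL/kg.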

[5] = Plasma clearance in rat at 2 mg/kg, iv and 5 mg/kg, po; assay type: ADME, organism-based; procedure, shortened: as §1
[6] = Half life in rat at 5 mg/kg, po; assay type: ADME, organism-based; set-up: dose 5 mg/kg, route oral; settings: in vivo; procedure, shortened: as §1
[7] = Volume of distribution at steady state in rat at 2 mg/kg, iv and 5 mg/kg, po; assay type: ADME, organism-based; settings: in vivo, read-out: Vdss; procedure, shortened: as §1
[8] = Apparent permeability from apical to basolateral side in MDCK cells at 10 uM; assay type: ADME, cell-based, Canis lupus familiaris; settings: dog
Procedure, shortened: (§2)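 Compound incubated at 10 µM with cultured MDCK epithelial cells. Apparent permeability measured in both directions, A-B and B-A.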

[9] = Oral bioavailability in rat at 5 mg/kg; assay type: ADME, organism-based; settings: in vivo; procedure, shortened: as §1
Mus musculus = test: Antidiabetic activity in C57BL6/JAX mouse assessed as reduction in blood glucose AUC at 50 mg/kg administered 30 mins prior to glucose challenge measured up to 90 mins by OGTT relative to control; assay type: functional; set-up: scale not given: the % may be the effect or the level left
Procedure, shortened: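 C57BL6/JAX mice given compound at 50 mg/kg, 30 min before a 2 g/kg oral glucose load. Blood glucose followed to 90 min. Value is the % reduction in blood glucose AUC.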

[10] = 1-octanol-aqueous phosphate buffer distribution coefficient, log D of the compound at pH 7.4 after 30 mins by shake-flask method; assay type: physicochemical
Procedure, shortened: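 Partition of compound between 1-octanol and aqueous phosphate buffer, pH 7.4.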

[11] = Apparent permeability from basolateral to apical side in MDCK cells at 10 uM; assay type: ADME, cell-based, Canis lupus familiaris; settings: dog; procedure, shortened: as §2
[12] = Intrinsic clearance in rat hepatocytes measured per 10^6 cells; assay type: ADME, cell-based, Hepatocyte; settings: read-out: CLH
[13] = AUC in rat at 2 mg/kg, iv and 5 mg/kg, po; assay type: ADME, organism-based; settings: plasma; procedure, shortened: as §1
[14] = target: T2, Glucose-dependent insulinotropic receptor; test: Agonist activity at mouse GPR119 overexpressed in HEK293S cells assessed as change in cAMP level after 45 mins by HTRF assay; assay type: functional, cell-based
Cytochrome P450 3A4 = Cytochrome P450 3A4 (Homo sapiens, UniProt P08684); test: Inhibition of CYP3A4 (unknown origin); assay type: ADME
Chain of Cytochrome P450 3A4 (P08684 whole entry): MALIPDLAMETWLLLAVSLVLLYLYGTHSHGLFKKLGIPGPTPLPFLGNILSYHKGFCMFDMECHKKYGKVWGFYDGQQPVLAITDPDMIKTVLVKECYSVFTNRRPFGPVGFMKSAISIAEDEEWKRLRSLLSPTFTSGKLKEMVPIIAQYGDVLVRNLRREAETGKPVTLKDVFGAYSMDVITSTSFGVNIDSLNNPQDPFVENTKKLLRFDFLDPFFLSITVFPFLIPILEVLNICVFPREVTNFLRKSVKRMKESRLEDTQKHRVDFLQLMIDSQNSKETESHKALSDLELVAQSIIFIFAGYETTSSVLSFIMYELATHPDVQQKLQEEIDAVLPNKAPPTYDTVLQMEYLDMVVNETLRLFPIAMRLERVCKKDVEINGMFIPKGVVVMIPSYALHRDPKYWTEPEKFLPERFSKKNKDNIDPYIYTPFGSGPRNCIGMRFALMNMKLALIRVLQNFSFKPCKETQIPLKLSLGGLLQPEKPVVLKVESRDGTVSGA

Cytochrome P450 2C19 = Cytochrome P450 2C19 (Homo sapiens, UniProt P33261); test: Inhibition of CYP2C19 (unknown origin); assay type: ADME
Chain of Cytochrome P450 2C19 (P33261 whole entry): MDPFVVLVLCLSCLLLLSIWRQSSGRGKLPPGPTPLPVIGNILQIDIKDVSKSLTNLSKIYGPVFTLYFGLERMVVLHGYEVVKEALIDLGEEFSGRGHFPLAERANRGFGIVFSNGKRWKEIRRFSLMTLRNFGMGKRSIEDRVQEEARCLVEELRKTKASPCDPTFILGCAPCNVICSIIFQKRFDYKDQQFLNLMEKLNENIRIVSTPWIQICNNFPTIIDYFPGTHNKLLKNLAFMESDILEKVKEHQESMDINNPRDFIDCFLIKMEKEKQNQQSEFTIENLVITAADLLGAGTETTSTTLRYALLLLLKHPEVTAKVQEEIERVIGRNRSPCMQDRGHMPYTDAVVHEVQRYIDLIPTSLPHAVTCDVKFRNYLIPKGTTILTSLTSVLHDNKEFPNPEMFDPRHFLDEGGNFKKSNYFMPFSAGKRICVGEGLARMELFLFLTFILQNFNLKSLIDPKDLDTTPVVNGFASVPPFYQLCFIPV

Cytochrome P450 2C9 = Cytochrome P450 2C9 (Homo sapiens, UniProt P11712); test: Inhibition of CYP2C9 (unknown origin); assay type: ADME
Chain of Cytochrome P450 2C9 (P11712 whole entry): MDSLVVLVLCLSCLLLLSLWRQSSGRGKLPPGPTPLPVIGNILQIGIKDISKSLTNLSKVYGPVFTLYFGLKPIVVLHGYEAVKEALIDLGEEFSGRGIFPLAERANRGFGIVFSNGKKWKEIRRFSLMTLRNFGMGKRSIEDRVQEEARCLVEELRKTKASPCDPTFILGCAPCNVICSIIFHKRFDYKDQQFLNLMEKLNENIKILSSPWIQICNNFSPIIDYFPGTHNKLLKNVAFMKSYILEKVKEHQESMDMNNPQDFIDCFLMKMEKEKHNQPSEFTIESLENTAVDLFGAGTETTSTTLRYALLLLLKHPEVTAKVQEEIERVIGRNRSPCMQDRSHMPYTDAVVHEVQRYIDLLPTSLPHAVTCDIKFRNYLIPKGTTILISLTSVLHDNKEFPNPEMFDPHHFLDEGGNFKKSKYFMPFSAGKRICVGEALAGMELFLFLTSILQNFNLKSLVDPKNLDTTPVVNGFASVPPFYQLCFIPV

[15] = Aqueous solubility of the compound in phosphate buffer at pH 7.4 at 25 degC after 24 hrs by LC-UV analysis; assay type: physicochemical
Cytochrome P450 2D6 = Cytochrome P450 2D6 (Homo sapiens, UniProt P10635); test: Inhibition of CYP2D6 (unknown origin); assay type: ADME
Chain of Cytochrome P450 2D6 (P10635 whole entry): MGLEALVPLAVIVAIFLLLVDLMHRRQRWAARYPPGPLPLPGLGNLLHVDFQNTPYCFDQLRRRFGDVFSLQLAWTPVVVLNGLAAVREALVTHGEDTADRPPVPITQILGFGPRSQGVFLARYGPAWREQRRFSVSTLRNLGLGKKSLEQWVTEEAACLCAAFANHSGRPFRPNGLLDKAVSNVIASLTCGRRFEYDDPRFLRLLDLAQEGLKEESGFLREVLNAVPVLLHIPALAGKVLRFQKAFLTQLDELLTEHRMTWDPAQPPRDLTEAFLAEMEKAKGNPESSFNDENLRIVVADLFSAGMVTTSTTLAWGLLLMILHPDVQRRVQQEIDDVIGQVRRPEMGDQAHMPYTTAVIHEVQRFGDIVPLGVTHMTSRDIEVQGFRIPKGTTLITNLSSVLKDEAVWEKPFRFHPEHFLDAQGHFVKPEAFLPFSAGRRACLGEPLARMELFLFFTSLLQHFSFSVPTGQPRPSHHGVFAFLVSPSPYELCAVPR

[16] = Fraction unbound in rat plasma by equilibrium dialysis method; assay type: ADME, cell-free
Cytochrome P450 1A2 = target: T3, Cytochrome P450 1A2 (Homo sapiens, UniProt P05177); test: Inhibition of CYP1A2 (unknown origin); assay type: ADME
T3 sequence (P05177 whole entry): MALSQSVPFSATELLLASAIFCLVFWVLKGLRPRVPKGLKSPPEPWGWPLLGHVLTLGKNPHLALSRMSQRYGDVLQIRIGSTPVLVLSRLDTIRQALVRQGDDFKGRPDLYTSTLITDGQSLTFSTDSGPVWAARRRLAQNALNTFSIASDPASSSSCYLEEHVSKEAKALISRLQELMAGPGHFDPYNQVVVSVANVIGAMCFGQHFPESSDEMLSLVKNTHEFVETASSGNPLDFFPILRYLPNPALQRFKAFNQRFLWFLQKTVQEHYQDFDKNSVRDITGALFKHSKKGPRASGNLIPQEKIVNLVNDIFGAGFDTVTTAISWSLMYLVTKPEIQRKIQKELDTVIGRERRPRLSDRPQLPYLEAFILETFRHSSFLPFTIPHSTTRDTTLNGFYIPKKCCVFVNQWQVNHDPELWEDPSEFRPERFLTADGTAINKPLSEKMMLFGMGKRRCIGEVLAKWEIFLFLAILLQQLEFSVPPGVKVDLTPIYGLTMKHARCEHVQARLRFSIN

[17] = Fraction unbound in mouse plasma by equilibrium dialysis method; assay type: ADME, cell-free
[18] = target: Voltage-gated inwardly rectifying potassium channel KCNH2 (Homo sapiens, UniProt Q12809); test: Inhibition of human ERG by IonWorks assay
Chain of Voltage-gated inwardly rectifying potassium channel KCNH2 (Q12809 whole entry): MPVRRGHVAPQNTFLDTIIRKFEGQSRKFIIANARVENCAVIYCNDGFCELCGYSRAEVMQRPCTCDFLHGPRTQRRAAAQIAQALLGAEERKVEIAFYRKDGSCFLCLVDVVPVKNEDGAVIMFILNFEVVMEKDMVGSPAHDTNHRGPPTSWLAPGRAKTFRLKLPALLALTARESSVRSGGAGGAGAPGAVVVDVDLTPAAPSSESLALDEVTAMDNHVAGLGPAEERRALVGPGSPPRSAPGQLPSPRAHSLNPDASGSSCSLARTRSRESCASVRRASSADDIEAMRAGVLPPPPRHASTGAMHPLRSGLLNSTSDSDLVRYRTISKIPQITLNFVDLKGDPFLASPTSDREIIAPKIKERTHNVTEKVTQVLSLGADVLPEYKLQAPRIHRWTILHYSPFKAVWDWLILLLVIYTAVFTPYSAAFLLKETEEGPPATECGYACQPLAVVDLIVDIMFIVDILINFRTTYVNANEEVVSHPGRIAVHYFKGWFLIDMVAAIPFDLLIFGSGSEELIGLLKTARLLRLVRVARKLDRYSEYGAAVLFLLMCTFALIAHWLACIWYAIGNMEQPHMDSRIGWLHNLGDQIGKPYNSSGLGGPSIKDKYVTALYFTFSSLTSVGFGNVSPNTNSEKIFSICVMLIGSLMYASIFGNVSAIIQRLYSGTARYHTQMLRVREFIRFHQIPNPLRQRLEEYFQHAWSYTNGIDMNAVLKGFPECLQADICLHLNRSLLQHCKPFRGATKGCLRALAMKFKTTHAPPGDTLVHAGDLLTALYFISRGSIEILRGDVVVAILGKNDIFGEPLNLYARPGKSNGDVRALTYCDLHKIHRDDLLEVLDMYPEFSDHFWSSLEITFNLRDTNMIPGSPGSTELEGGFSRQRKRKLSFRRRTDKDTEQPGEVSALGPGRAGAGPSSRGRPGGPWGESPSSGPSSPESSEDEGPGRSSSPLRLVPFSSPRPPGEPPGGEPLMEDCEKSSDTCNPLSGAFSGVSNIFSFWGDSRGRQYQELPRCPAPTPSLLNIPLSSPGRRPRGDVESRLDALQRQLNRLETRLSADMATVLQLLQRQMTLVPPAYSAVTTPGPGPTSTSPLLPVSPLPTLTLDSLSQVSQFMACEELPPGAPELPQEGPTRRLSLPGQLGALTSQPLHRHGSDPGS

Compound `CC(C)(C)OC(=O)N1CC2CCC(C1)N2c1ncc(OCc2ccc(S(C)(=O)=O)cc2)cn1` has an IC50 [1] of 92 nM, an EC50 [2] of 79 nM and an IC50 [3] of 72 nM.
For `C[C@@H]1CN(C(=O)OCC(F)(F)F)CCN1c1ncc(OCc2ccncc2C#N)cn1`, the half-life [4] was 1.4 h, the clearance [5] was 14 mL/min/kg and the half-life [6] was 2.2 h. For the same compound, the Vd [7] was 1.1 L/kg, the Papp A→B at 10 µM [8] was 19 ×10⁻⁶ cm/s and the bioavailability [9] was 27%. For the same compound, the Activity (Mus musculus) was 10%, the logD at 0.5 h [10] was 3 and the Papp B→A at 10 µM [11] was 10 ×10⁻⁶ cm/s. The hepatocyte CLint [12] was 27 µL/min/1e6 cells and the AUC [13] was 3.2 µM·h.
In the case of `CC(C)c1nc(N2C3CCC2CN(c2ncc(OCc4ccncc4C#N)cn2)C3)no1`, the IC50 [1] is reported as 4 nM, the EC50 [14] is reported as 45 nM and the EC50 [2] is reported as 11 nM. It also gave an IC50 [3] of 122 nM.
`N#Cc1cnccc1COc1cnc(N2CC3CCC(C2)N3C(=O)OC2CC(F)(F)C2(F)F)nc1` (configuration not stated) gave an IC50 [1] of 9 nM, an EC50 [2] of 7 nM and an Activity (Mus musculus) of 3%. It also gave an IC50 [3] of 65 nM.
Work on `CC(C)(C)OC(=O)N1C2CCC1CN(c1ncc(OCc3ccc(S(C)(=O)=O)cc3)cn1)C2` yielded an IC50 [1] of 3 nM, an EC50 [2] of 11 nM and an IC50 [3] of 5 nM.
Compound `CC(C)c1nc(N2CCN(c3ncc(OCc4ccncc4C#N)cn3)CC2)no1` has an IC50 [1] of 12 nM, an EC50 [14] of 242 nM and an EC50 [2] of 19 nM. For the same compound, the IC50 [3] was 2720 nM.
Compound `N#Cc1cnccc1COc1cnc(N2CCN(C(=O)OC3CC(F)(F)C3(F)F)CC2)nc1` (configuration not stated) has an IC50 [1] of 25 nM, an EC50 [14] of 252 nM and an EC50 [2] of 20 nM. It also gave an Activity (Mus musculus) of 30% and an IC50 [3] of 758 nM.
`C[C@@H]1CN(C(=O)OC2CC(F)(F)C2(F)F)CCN1c1ncc(OCc2ccncc2C#N)cn1` (some centres not stated) showed an IC50 [1] of 6 nM, an EC50 [14] of 84 nM and an EC50 [2] of 6 nM. The IC50 [3] was 694 nM.
Compound `N#Cc1cnccc1COc1cnc(N2CC3CCC(C2)N3C(=O)OCC(F)(F)F)nc1` has a half-life [4] of 1.7 h, a clearance [5] of 11 mL/min/kg and an IC50 (Cytochrome P450 3A4) of over 30000 nM. For the same compound, the IC50 [1] was 8 nM, the IC50 (Cytochrome P450 2C19) was over 30000 nM and the half-life [6] was 2.6 h. The EC50 [14] was 20 nM, the IC50 (Cytochrome P450 2C9) was over 30000 nM and the solubility at 24 h [15] was 3.8 µM (≈ 1.7 µg/mL). For the same compound, the IC50 (Cytochrome P450 2D6) was over 30000 nM, the Vd [7] was 1 L/kg and the Papp A→B at 10 µM [8] was 25 ×10⁻⁶ cm/s. It also gave a bioavailability [9] of 17%, an EC50 [2] of 9 nM and an Activity (Mus musculus) of 6%. For the same compound, the logD at 0.5 h [10] was 3, the fraction unbound [16] was 0.065 and the IC50 (Cytochrome P450 1A2) was over 30000 nM. For the same compound, the IC50 [3] was 104 nM, the fraction unbound [17] was 0.096 and the Papp B→A at 10 µM [11] was 20 ×10⁻⁶ cm/s. For the same compound, the hepatocyte CLint [12] was 13 µL/min/1e6 cells and the AUC [13] was 2.1 µM·h.
For `CC(C)(C)OC(=O)N1C2CCC1CN(c1ncc(OCc3ccncc3C#N)cn1)C2`, the IC50 [1] was 1 nM, the EC50 [2] was 4 nM and the IC50 [3] was 9 nM.
In the case of `N#Cc1cnccc1COc1cnc(N2CCN(C(=O)OCC(F)(F)F)CC2)nc1`, the half-life [4] is reported as 3.9 h, the clearance [5] is reported as 22 mL/min/kg and the IC50 (Cytochrome P450 3A4) is reported as over 30000 nM. The IC50 [1] was 18 nM, the IC50 (Cytochrome P450 2C19) was over 30000 nM and the half-life [6] was 2.1 h. It also gave an EC50 [14] of 698 nM, an IC50 (Cytochrome P450 2C9) of over 30000 nM and a solubility at 24 h [15] of 3.3 µM (≈ 1.39 µg/mL). It also gave an IC50 (Cytochrome P450 2D6) of over 30000 nM, a Vd [7] of 5.3 L/kg and a Papp A→B at 10 µM [8] of 32 ×10⁻⁶ cm/s. The bioavailability [9] was 48%, the EC50 [2] was 47 nM and the Activity (Mus musculus) was 21%. The logD at 0.5 h [10] was 3, the fraction unbound [16] was 0.051 and the IC50 (Cytochrome P450 1A2) was over 30000 nM. For the same compound, the IC50 [3] was 4990 nM, the fraction unbound [17] was 0.094 and the hepatocyte CLint [12] was 12 µL/min/1e6 cells. The AUC [13] was 4 µM·h and the IC50 [18] was 10000 nM.
